In ChEMBL document CHEMBL1131058, “Studies on quinazolines and 1,2,4-benzothiadiazine 1,1-dioxides. 8.1, 2 synthesis and pharmacological evaluation of tricyclic fused quinazolines and 1,2,4-benzothiadiazine 1,1-dioxides as potential alpha1-adrenoceptor antagonists” (J Med Chem, 1998) one finds Ki and Ratio data, which are given here for 21 molecules.

The structures appear in SMILES notation.

Assay [1] addresses T1, Adrenergic receptor alpha-2 (Rattus norvegicus, UniProt P22086+P19328+P22909).
T1 sequence (P22086 whole entry): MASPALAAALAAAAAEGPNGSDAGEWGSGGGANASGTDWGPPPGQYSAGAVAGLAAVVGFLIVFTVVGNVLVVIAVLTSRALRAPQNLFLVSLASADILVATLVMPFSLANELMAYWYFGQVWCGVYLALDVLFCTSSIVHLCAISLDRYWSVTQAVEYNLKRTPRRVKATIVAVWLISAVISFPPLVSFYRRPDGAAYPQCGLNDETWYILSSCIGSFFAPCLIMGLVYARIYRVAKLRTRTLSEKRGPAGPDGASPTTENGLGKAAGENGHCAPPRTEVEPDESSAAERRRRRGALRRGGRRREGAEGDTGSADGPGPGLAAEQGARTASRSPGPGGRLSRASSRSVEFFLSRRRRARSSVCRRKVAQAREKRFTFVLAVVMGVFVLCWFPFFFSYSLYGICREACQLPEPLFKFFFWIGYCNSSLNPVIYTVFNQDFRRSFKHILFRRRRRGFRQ
T1 sequence (P19328 whole entry): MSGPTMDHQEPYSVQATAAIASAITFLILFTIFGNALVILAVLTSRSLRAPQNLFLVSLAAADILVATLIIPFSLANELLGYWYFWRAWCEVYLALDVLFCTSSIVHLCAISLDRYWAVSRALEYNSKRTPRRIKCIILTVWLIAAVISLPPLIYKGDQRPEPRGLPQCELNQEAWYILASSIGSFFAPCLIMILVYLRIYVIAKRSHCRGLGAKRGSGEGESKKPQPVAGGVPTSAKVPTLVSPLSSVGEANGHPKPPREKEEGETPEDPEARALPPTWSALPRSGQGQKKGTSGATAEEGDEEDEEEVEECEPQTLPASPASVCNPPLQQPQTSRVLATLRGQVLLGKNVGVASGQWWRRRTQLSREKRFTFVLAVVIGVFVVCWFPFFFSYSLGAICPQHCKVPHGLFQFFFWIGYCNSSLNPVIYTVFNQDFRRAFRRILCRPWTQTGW
T1 sequence (P22909 whole entry): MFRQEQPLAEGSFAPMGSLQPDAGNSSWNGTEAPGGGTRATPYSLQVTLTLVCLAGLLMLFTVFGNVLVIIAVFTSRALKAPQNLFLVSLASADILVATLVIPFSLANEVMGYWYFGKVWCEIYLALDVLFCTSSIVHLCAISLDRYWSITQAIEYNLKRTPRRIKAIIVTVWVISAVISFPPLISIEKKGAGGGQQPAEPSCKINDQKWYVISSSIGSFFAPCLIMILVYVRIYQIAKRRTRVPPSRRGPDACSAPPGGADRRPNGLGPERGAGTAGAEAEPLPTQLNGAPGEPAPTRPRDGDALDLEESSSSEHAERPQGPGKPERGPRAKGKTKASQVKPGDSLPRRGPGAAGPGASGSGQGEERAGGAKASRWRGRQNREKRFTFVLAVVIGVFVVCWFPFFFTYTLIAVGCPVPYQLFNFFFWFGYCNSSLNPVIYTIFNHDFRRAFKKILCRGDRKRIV
The experiment in a line: Displacement of clonidine from Alpha-2 adrenergic receptor in rat brain cortex. Type of assay: tissue-based. The essentials: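 α2 competition binding run in triplicate with 1 nM [³H]clonidine plus 10 mM MgCl₂ in Tris pH 7.4, 30 min at room temperature. Test compounds at 1-100 µM. Nonspecific binding defined with 10 µM clonidine. Membranes collected on GF/B filters and washed twice with cold Tris. Protein 300-400 µg per assay. Ki given as mean ± SEM of 3-6 experiments.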

The target of assay [2] is T2, Adrenergic receptor alpha-1 (Rattus norvegicus, UniProt P15823+P23944+P43140).
T2 sequence (P15823 whole entry): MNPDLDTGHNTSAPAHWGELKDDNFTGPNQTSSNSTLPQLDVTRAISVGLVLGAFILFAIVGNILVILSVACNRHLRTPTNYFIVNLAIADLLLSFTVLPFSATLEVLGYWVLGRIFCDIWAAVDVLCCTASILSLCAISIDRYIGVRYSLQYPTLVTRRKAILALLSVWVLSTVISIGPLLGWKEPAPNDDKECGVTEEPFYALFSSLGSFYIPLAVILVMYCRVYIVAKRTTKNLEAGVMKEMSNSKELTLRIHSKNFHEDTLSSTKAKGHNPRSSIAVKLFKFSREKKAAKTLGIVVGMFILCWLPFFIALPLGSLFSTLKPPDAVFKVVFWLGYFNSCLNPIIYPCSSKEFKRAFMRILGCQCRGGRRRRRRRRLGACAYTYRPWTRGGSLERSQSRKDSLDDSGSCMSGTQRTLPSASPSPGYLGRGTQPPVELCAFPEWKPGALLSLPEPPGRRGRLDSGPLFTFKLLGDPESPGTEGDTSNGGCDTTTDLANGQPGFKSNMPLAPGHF
T2 sequence (P23944 whole entry): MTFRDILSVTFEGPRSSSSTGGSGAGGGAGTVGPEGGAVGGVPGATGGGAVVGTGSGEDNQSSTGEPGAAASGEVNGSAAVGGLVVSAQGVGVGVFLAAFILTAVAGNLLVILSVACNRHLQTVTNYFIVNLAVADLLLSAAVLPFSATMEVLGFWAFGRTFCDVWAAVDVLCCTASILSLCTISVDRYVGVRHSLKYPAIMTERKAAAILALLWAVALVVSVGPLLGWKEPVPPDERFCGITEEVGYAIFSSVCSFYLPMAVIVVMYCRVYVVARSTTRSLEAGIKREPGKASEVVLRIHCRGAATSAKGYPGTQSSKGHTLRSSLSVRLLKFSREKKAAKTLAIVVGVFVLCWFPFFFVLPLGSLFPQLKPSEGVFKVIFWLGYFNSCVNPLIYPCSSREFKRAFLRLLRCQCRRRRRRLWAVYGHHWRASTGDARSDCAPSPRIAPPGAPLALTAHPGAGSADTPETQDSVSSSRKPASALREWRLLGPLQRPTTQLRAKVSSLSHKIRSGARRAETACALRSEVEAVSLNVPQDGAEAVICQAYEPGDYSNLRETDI
T2 sequence (P43140 whole entry): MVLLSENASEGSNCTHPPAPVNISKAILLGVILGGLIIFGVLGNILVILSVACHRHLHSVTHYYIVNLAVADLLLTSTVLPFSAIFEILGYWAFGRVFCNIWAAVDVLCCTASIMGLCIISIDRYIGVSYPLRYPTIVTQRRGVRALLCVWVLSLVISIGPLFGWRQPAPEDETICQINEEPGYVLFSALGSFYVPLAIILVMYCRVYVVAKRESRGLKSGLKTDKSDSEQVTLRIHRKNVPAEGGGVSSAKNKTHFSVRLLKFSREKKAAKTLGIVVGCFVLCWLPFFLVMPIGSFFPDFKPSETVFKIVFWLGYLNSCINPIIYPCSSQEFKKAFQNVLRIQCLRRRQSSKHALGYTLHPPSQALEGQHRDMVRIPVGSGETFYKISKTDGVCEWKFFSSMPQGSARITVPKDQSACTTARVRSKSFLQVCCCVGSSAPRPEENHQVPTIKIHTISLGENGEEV
The experiment in a line: Binding affinity towards Alpha-1 adrenergic receptor measured by displacement of [3H]prazosin from rat brain cortex membranes. Type of assay: cell membranes, Membrane. The essentials:
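Triplicate competition binding against 0.2-0.25 nM [³H]prazosin in Tris buffer pH 7.4, 30 min at room temperature. Competitor range 0.1-200 nM. Nonspecific binding defined with 10 µM phentolamine. Reaction stopped by GF/B filtration with two cold Tris washes. Membrane protein 300-400 µg per assay. Ki calculated from the data; mean ± SEM of 3-6 experiments.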
(In general: In a radioligand displacement assay an active substance lowers the binding of a labelled ligand.)

Assay [3] can be described thus: Selectivity ratio for binding affinity towards alpha2 and alpha-1 adrenoceptors. The essentials:
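Ratio of α2 Ki ([³H]clonidine binding) to α1 Ki ([³H]prazosin binding), both measured in rat cortical membrane competition assays.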

By Ki is commonly meant the dissociation constant of the complex between target and ligand, obtained from inhibition or displacement. Turning to `COc1ccccc1N1CCN(Cc2cnc3c4ccccc4n(C)c(=O)n23)CC1`, the figures for the Ki in assay [1] and in assay [2] were 3.09 µM and 0.0061 µM, respectively. Moreover, in assay [3], the Ratio was determined as 506. In assay [2], `Oc1nc2ccccc2c2nc(CN3CCN(c4ccccc4Cl)CC3)c(Br)n12` showed a Ki of more than 10 µM.

Turning to `COc1ccccc1N1CCN(Cc2cn3c(=O)n(C)c4ccccc4c3n2)CC1`, the values for the Ki in assay [1] and in assay [2] were 3.25 µM and 0.0065 µM, respectively. In assay [3], the Ratio worked out at 499. In the case of `COc1ccccc1N1CCN(Cc2nc3c4ccccc4nc(O)n3c2Br)CC1`, the inhibition constant (Ki) in assay [2] was more than 10 µM.

On to `COc1ccccc1N1CCN(Cc2c(Br)sc3nc4ccccc4c(=O)n23)CC1`, for which the Ki in assay [2] was more than 10 µM. `COc1ccccc1N1CCN(Cc2csc3nc4ccccc4c(=O)n23)CC1` displayed a Ki in assay [2] of more than 10 µM. In the case of `COc1ccccc1N1CCN(Cc2nc3c4ccccc4n(C)c(=O)n3c2Br)CC1`, the Ki in assay [2] was more than 10 µM. Regarding `COc1ccccc1N1CCN(Cc2c(Br)nc3c4ccccc4nc(O)n23)CC1`, the inhibition constant Ki in assay [2] is more than 10 µM.

For `O=c1c2ccccc2nc2sc(Br)c(CN3CCN(c4ccccc4Cl)CC3)n12`, the inhibition constant (Ki) in assay [2] is more than 10 µM. As to `Cn1c(=O)n2c(Br)c(CN3CCN(c4ccccc4Cl)CC3)nc2c2ccccc21`, the inhibitory constant (Ki) in assay [2] is more than 10 µM. Take `COc1ccccc1N1CCN(CC2CN=C3Nc4ccccc4S(=O)(=O)N32)CC1` (stereo not given): the Ki in assay [1] amounted to 0.46 µM; in assay [2], 0.00495 µM. Moreover, the Ratio in assay [3] is 93. `COc1ccccc1N1CCN(Cc2c(Br)nc3c4ccccc4n(C)c(=O)n23)CC1` displayed an inhibition constant Ki in assay [2] of more than 10 µM. Take `Cn1c(=O)n2c(CN3CCN(c4ccccc4Cl)CC3)c(Br)nc2c2ccccc21`: the Ki in assay [2] was more than 10 µM. Take `O=S1(=O)c2ccccc2NC2=NCC(CN3CCN(c4ccccc4Cl)CC3)N21` (stereo not given): the Ki in assay [1] came to 2.29 µM; in assay [2] it was 0.0118 µM. The Ratio in assay [3] was found to be 194. As to `Cn1c(=O)n2c(CN3CCN(c4ccccc4Cl)CC3)cnc2c2ccccc21`, the Ki is 0.525 µM in assay [1] and 0.00428 µM in assay [2]. The Ratio in assay [3] is 123. In the case of `COc1ccccc1N1CCN(CC2CN=C3Nc4ccccc4C(=O)N32)CC1` (stereo not given), in assay [2], the Ki stood at 0.186 µM. Consider `Oc1nc2ccccc2c2nc(CN3CCN(c4ccccc4Cl)CC3)cn12`, for which the values for the Ki in assay [1] and in assay [2] were 4.51 µM and 0.00929 µM, respectively. In addition, the Ratio in assay [3] worked out at 486.

`Oc1nc2ccccc2c2nc(Br)c(CN3CCN(c4ccccc4Cl)CC3)n12` had an inhibition constant Ki in assay [2] of more than 10 µM. In the case of `Cn1c(=O)n2cc(CN3CCN(c4ccccc4Cl)CC3)nc2c2ccccc21`, the Ki in assay [1] was determined as 0.513 µM; in assay [2], 0.0141 µM. The Ratio in assay [3] was determined as 36. In assay [2], `COc1ccccc1N1CCN(CC2CSc3nc4ccccc4c(=O)n32)CC1` (stereo not given) showed a Ki of more than 10 µM.

In turn, `O=c1c2ccccc2nc2scc(CN3CCN(c4ccccc4Cl)CC3)n12` came in with a Ki in assay [2] of more than 10 µM.
